Experimental data reported in ChEMBL document CHEMBL1127859, “Selective inhibition of trypanosomal glyceraldehyde-3-phosphate dehydrogenase by protein structure-based design: toward new drugs for the treatment of sleeping sickness” (J Med Chem, 1994).

How the values were obtained:
[1] = Tested for the inhibitory activity against Glycosomal glyceraldehyde 3-phosphate dehydrogenase (gGAPDH) of Trypanosoma brucei
In short: (§1)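 Recombinant glycosomal GAPDH overexpressed in E. coli and purified. Started with enzyme. Initial rates compared with a 5% DMSO control; NADH absorbance interference checked without enzyme. IC50 from ≥5 concentrations giving 5–80% inhibition.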

[2] = target: Glyceraldehyde-3-phosphate dehydrogenase (Homo sapiens, UniProt P04406); assay: Tested for the inhibitory activity against Glycosomal glyceraldehyde 3-phosphate dehydrogenase (gGAPDH) of human erythrocyte
Sequence of Glyceraldehyde-3-phosphate dehydrogenase (P04406 whole entry): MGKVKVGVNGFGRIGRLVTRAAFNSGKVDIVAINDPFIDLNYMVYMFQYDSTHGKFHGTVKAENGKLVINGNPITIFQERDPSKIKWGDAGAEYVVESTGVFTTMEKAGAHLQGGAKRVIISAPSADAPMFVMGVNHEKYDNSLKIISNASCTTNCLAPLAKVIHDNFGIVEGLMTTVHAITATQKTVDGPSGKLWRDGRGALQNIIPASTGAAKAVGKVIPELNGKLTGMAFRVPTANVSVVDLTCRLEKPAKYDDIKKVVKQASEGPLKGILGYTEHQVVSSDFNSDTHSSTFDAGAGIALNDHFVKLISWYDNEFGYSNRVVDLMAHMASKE

[3] = Tested for the inhibitory activity against Glycosomal glyceraldehyde 3-phosphate dehydrogenase (gGAPDH) of Leishmania mexicana; in short: as §1
[4] = Tested for the inhibitory activity against Glycosomal glyceraldehyd 3-phosphate dehydrogenase (gGAPDH) of Trypanosoma brucei
In short: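 Recombinant T. brucei gGAPDH expressed in E. coli. Reaction started with enzyme; NADH absorbance read. Activity from initial rates versus a DMSO-only control. IC50 from at least five inhibitor concentrations giving 5–80% inhibition.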

Structure (SMILES)	IC50 [1] [mM]	IC50 [2] [mM]	IC50 [3] [mM]	IC50 [4] [mM]
Nc1ncnc2c1ncn2[C@@H]1O[C@H](CO)[C@@H](O)[C@H]1NC(=O)c1ccccc1	6	> 10	3.3	–
Nc1ncnc2c1nc(-c1cccs1)n2[C@@H]1O[C@H](CO)C(O)[C@H]1O (single isomer, unassigned)	–	1.3	0.5	0.6
Nc1ncnc2c1ncn2[C@@H]1O[C@H](CO)[C@@H](O)[C@H]1NC(=O)c1cccs1	5	> 10	2.4	–
Cc1nc(N)c2ncn([C@@H]3O[C@H](CO)[C@@H](O)[C@H]3O)c2n1 [2-METHYLADENOSINE]	8	> 10	6	–
COc1cccc(C(=O)N[C@@H]2[C@H](O)[C@@H](CO)O[C@H]2n2cnc3c(N)ncnc32)c1	2.2	> 10	0.3	–
Nc1ncnc2c1ncn2[C@@H]1O[C@H](CO)[C@@H](O)[C@H]1O [ADENOSINE]	100	35	50	–
Nc1ncnc2c1nc(-c1ccccc1)n2[C@@H]1O[C@H](CO)[C@@H](O)[C@H]1O	10	10	–	–
